Measurements published in ChEMBL document CHEMBL1275604, “Identification of TEM-135 beta-lactamase in penicillinase-producing Neisseria gonorrhoeae strains in Japan” (2010).
≈ marks a conversion by molar mass, not a printed value.

Experiments:
Type in all cases: functional
Neisseria gonorrhoeae [1] = test: Antimicrobial activity against […] Neisseria gonorrhoeae NGON 00-002 expressing beta-lactamase TEM-1, MLST type ST-1590 and MAST type ST-270 by agar dilution method
Summary of the method: (§1)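 Clinical PPNG isolates from one Tokyo hospital, collected 2000–2008 and flagged as penicillinase producers by nitrocefin test. MICs of penicillin, cefixime and ceftriaxone were determined by agar dilution per an earlier method. Isolates were typed by MLST and MAST. The bla gene was PCR-amplified (annealing at 60°C, 30 cycles) and sequenced to assign the TEM allele.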

Neisseria gonorrhoeae [2] = test: Antimicrobial activity against […] Neisseria gonorrhoeae NGON 00-027 expressing beta-lactamase TEM-1, MLST type ST-1921 and MAST type ST-1817 by agar dilution method; summary of the method: as §1
Neisseria gonorrhoeae [3] = test: Antimicrobial activity against […] Neisseria gonorrhoeae NGON 04-025 expressing beta-lactamase TEM-135, MLST type ST-1597 and MAST type ST-1549 by agar dilution method
Neisseria gonorrhoeae [4] = test: Antimicrobial activity against […] Neisseria gonorrhoeae NGON 05-042 expressing beta-lactamase TEM-1, MLST type ST-1588 and MAST type ST-4012 by agar dilution method
Neisseria gonorrhoeae [5] = test: Antimicrobial activity against […] Neisseria gonorrhoeae NGON 06-041 expressing beta-lactamase TEM-1, MLST type ST-1588 and MAST type ST-4012 by agar dilution method
Neisseria gonorrhoeae [6] = test: Antimicrobial activity against […] Neisseria gonorrhoeae NGON 08-003 expressing beta-lactamase TEM-135, MLST type ST-7823 and MAST type ST-4013 by agar dilution method; summary of the method: as §1
Neisseria gonorrhoeae [7] = test: Antimicrobial activity against […] Neisseria gonorrhoeae NGON 08-041 expressing beta-lactamase TEM-1, MLST type ST-1584 and MAST type ST-1478 by agar dilution method; summary of the method: as §1
Neisseria gonorrhoeae [8] = test: Antimicrobial activity against […] Neisseria gonorrhoeae NGON 08-043 expressing beta-lactamase TEM-1, MLST type ST-7823 and MAST type ST-1288 by agar dilution method; summary of the method: as §1
Neisseria gonorrhoeae [9] = test: Antimicrobial activity against […] Neisseria gonorrhoeae NGON 08-044 expressing beta-lactamase TEM-1, MLST type ST-7823 and MAST type ST-1288 by agar dilution method; summary of the method: as §1
Neisseria gonorrhoeae [10] = test: Antimicrobial activity against […] Neisseria gonorrhoeae NGON 08-046 expressing beta-lactamase TEM-1, MLST type ST-1584 and MAST type ST-1478 by agar dilution method

SMILES | MIC (Neisseria gonorrhoeae [1]) [mg/L] | MIC (Neisseria gonorrhoeae [2]) [mg/L] | MIC (Neisseria gonorrhoeae [3]) [mg/L] | MIC (Neisseria gonorrhoeae [4]) [mg/L] | MIC (Neisseria gonorrhoeae [5]) [mg/L] | MIC (Neisseria gonorrhoeae [6]) [mg/L] | MIC (Neisseria gonorrhoeae [7]) [mg/L] | MIC (Neisseria gonorrhoeae [8]) [mg/L] | MIC (Neisseria gonorrhoeae [9]) [mg/L] | MIC (Neisseria gonorrhoeae [10]) [mg/L]
C=CC1=C(C(=O)O)N2C(=O)[C@@H](NC(=O)/C(=N\OCC(=O)O)c3csc(N)n3)[C@H]2SC1 [CEFIXIME] | 0.032 (≈ 0.0706 µM) | 0.008 (≈ 0.0176 µM) | 0.004 (≈ 0.00882 µM) | 0.25 (≈ 0.551 µM) | 0.25 (≈ 0.551 µM) | 0.032 (≈ 0.0706 µM) | 0.008 (≈ 0.0176 µM) | 0.064 (≈ 0.141 µM) | 0.064 (≈ 0.141 µM) | 0.25 (≈ 0.551 µM)
CO/N=C(\C(=O)N[C@@H]1C(=O)N2C(C(=O)O)=C(CSc3nc(=O)c(O)nn3C)CS[C@H]12)c1csc(N)n1 [CEFTRIAXONE] | 0.016 (≈ 0.0289 µM) | 0.008 (≈ 0.0144 µM) | ≤ 0.004 | 0.064 (≈ 0.115 µM) | 0.032 (≈ 0.0577 µM) | 0.032 (≈ 0.0577 µM) | 0.004 (≈ 0.00721 µM) | 0.064 (≈ 0.115 µM) | 0.064 (≈ 0.115 µM) | 0.032 (≈ 0.0577 µM)
CC1(C)S[C@@H]2[C@H](NC(=O)Cc3ccccc3)C(=O)N2[C@H]1C(=O)O [PENICILLIN G] | 16 (≈ 47.8 µM) | > 64 | > 64 | 64 (≈ 191 µM) | 32 (≈ 95.7 µM) | > 64 | 64 (≈ 191 µM) | > 64 | > 64 | 64 (≈ 191 µM)
